Results on five compounds are retold here after ChEMBL document CHEMBL1151173, “Sesquiterpene lactones from Montanoa hibiscifolia that inhibit the transcription factor NF-kappa B” (J Nat Prod, 2004).

In data set [1] the test system is RAW264.7. The experiment in a line: Inhibition of NF-kappaB binding to DNA in LPS-stimulated mouse RAW264.7 cells pretreated for 1 hr before LPS stimulation.
A further data set deals with Jurkat. The experiment in a line: Inhibition of NF-kappaB binding to DNA in TNF-alpha-stimulated human Jurkat T cells pretreated for 1 hr before TNFalpha stimulation. It is filed as cell-based. The essentials: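 Jurkat T cells (RPMI 1640, 10% FCS, penicillin/streptomycin) were pretreated 1 h with compound at various concentrations, then stimulated 1 h with 200 U/mL TNF-α. High-salt detergent total extracts (10-20 µg protein) were incubated 25 min at room temperature with poly(dI-dC), BSA and a 33P-labeled NF-κB oligonucleotide. The EMSA value is the lowest concentration giving complete inhibition of DNA binding. Run in duplicate.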

In data set [2] the test system is RAW264.7. Description: Cytotoxicity against mouse RAW264.7 cells by trypan blue exclusion method. It is filed as cell-based.

For the compound `C=C1C(=O)O[C@H]2/C=C(\C)CC/C=C(/C)[C@@H](OC(=O)/C(C)=C/C)[C@H](O)[C@@H]12`, the Activity in the data set on RAW264.7 [1] was 20 µM; with RAW264.7 [2] it was “Non-toxic”. Besides, in the data set on Jurkat, the Lowest concentration giving complete inhibition of NF-kappaB DNA binding is 100 µM.

For the compound `C=C1CCC=C(C)[C@@]2(O)[C@H](OC(=O)[C@]3(C)O[C@@H]3C)[C@@H]3[C@@H](OC(=O)[C@@H]3C)[C@H]12`, in the data set with Jurkat, the Lowest concentration giving complete inhibition of NF-kappaB DNA binding was 200 µM.

As to `C=C1C(=O)O[C@H]2/C=C(\C)CC/C=C(/C)C(=O)[C@H](OC(=O)[C@@]3(C)O[C@H]3C)[C@@H]12`, the Activity in the data set on RAW264.7 [1] was 20 µM; in the data set on RAW264.7 [2], “Non-toxic”. For the same compound, the Lowest concentration giving complete inhibition of NF-kappaB DNA binding in the data set on Jurkat was 50 µM.

Take `C=C1C(=O)O[C@@H]2C3O[C@]3(C)CC/C=C(\C)CC[C@@H]12` (stereo partly specified): the Lowest concentration giving complete inhibition of NF-kappaB DNA binding in the data set with Jurkat is 20 µM.

As to `C=C1C(=O)O[C@@H]2[C@H]1[C@@H](OC(=O)[C@]1(C)O[C@@H]1C)C(=O)[C@@]1(C)C=CC[C@@](C)(O)[C@@H]21`, the Activity in the data set on RAW264.7 [1] was 10 µM; in the data set with RAW264.7 [2], “Non-toxic”. For the same compound, in the data set with Jurkat, the Lowest concentration giving complete inhibition of NF-kappaB DNA binding is 10 µM.
